The term inhibition denotes the change of the read-out against control, counted positive when it falls.

The text below walks through data of ChEMBL document CHEMBL1126041, “Leukotriene B4 receptor antagonists: the LY255283 series of hydroxyacetophenones” (J Med Chem, 1992).

The structures appear in SMILES notation.

Assay [1] concerns the target Leukotriene B4 receptor 1 (Homo sapiens) (UniProt Q15722). The assay can be described thus: Inhibition of binding of [3H]LTB4 to the leukotriene B4 receptor of human peripheral neutrophils (PMN) at a concentration of 10 uM. Summed up: (§1)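 Neutrophils isolated by Ficoll-Hypaque centrifugation, dextran 70 sedimentation and hypotonic lysis (≥90% neutrophils, ≥90% viable), 2 × 10^7 cells/mL in Hank's balanced salt solution with 0.1% ovalbumin. Compound in DMSO plus 2.65 nM [3H]LTB4 (stock), 10 min at 4 °C. Cells spun through dibutyl/dinonyl phthalate (7:2), pellet counted by scintillation. Triplicate incubations averaged. Reported as % inhibition of specific binding; nonspecific binding taken with >2000-fold excess unlabeled LTB4.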

Assay [2] has the same target. The experiment in a line: Inhibition of [3H]LTB4 binding to leukotriene B4 receptor from human peripheral neutrophils (PMN), at a concentration of 1 uM. The method in brief: as §1
Assay [3] deals with Leukotriene B4 receptor (Homo sapiens) (UniProt Q9NPC1+Q15722). The experiment in a line: Inhibition of [3H]LTB4 binding to leukotriene B4 receptor of human peripheral neutrophils (PMN) at a concentration of 0.1 uM. The assay is classed as protein assay. The method in brief: as §1
Leukotriene B4 receptor (Homo sapiens), sequence (Q15722 whole entry, looked up): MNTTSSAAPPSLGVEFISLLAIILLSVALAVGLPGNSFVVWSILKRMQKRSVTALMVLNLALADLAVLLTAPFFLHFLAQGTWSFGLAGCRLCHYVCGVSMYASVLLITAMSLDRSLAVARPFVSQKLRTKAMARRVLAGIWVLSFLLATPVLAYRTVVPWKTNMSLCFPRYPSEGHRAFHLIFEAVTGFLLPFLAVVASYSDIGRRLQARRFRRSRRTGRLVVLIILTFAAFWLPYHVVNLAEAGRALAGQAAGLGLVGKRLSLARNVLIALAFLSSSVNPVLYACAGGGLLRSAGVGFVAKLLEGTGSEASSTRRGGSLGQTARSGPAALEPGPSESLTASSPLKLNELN
Leukotriene B4 receptor (Homo sapiens), sequence (Q9NPC1 whole entry, looked up): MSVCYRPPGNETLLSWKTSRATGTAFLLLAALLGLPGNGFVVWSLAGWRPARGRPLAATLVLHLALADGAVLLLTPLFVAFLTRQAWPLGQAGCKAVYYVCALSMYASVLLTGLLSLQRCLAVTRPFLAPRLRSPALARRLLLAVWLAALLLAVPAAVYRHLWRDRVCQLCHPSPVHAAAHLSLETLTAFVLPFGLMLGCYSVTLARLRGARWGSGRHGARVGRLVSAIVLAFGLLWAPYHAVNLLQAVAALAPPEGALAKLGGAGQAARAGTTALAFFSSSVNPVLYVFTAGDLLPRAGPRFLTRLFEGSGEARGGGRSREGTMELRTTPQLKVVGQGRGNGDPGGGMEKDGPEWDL

Leukotriene B4 receptor 1 (Homo sapiens), sequence (Q15722 whole entry): as the sequence (Q15722 whole entry, looked up) above

On to `CSCc1cc(C(C)=O)c(O)cc1OCCCCCCC#N`, for which the inhibition came to 97% in assay [1] and 64% in assay [2].

With `C=CCc1cc(C(C)=O)c(O)cc1OCCCCCC(=O)N(C)C`, the inhibition came to 92% in assay [1] and 54% in assay [2].

With `CCc1cc(C(C)=O)c(O)cc1OCCCCCCC(=O)NC`, the inhibition in assay [1] was 97%; in assay [2], 54%.

Consider `C=CCc1cc(C(C)=O)c(O)cc1OCCCCO`, for which the figures for the inhibition in assay [1] and in assay [2] were 48% and 9%, respectively.

Turning to `CCc1cc(C(C)=O)c(O)cc1Oc1cccc(C#N)c1`, the inhibition in assay [1] was 11%; in assay [2], 8%.

Turning to `C=CCc1cc(C(C)=O)c(OC)cc1OCCCCC#N`, the values for the inhibition in assay [1] and in assay [2] were 13% and 8%, respectively.

On to `CCCc1c(OCCCCC#N)ccc(C(C)=O)c1O`, for which the results for the inhibition in assay [1] and in assay [2] were 0% and 9%, respectively.

Take `C=CCc1cc(C(=O)CCCCCCCCC)c(O)cc1OCCCCC#N`: the inhibition in assay [1] was 10%; in assay [2], 7%.

In the case of `C=CCc1cc(C(C)=O)c(O)cc1OCCCCCCC#N`, the inhibition turned out to be 97% in assay [1] and 63% in assay [2].

Take `CCCc1cc(C(C)=O)c(O)c(CCC)c1OCCCCC#N`: the inhibition in assay [1] and in assay [2] was 0% in each case.

For `CCC1(c2ccc(N)cc2)CCC(=O)NC1=O` (stereo unspecified), the inhibition was determined as 82% in assay [1] and 29% in assay [2].

Consider `CCc1cc(C(C)=O)c(O)cc1OCCCCC(C)(C)c1nnn[nH]1`, for which the results for the inhibition in assay [3] and in assay [2] were 17% and 66%, respectively.

In the case of `C=CCc1cc(C(C)=O)c(O)cc1OCc1cccc(CC#N)c1`, the inhibition in assay [1] came to 16%; in assay [2] it was 0%.

Take `CC(=O)c1ccc(OCCCCC#N)cc1O`: the inhibition in assay [1] and in assay [2] was 0% in each case.

Regarding `C=CCc1cc(C(C)=O)c(O)cc1OCc1ccc(C#N)cc1`, the inhibition was 22% in assay [1] and 28% in assay [2].

For `C=CCc1cc(C(C)=O)c(O)cc1OCCCCCC`, the inhibition in assay [1] amounted to 50%; in assay [2], 9%.

On to `CC(=O)c1cc(C(C)=O)c(OCCCCC#N)cc1O`, for which the inhibition in assay [1] is 8%; in assay [2], 0%.

Take `CCc1cc(C(C)=O)c(O)cc1OCCCCCCCC(C)(C)c1nnn[nH]1`: the inhibition worked out at 49% in assay [3] and 96% in assay [2].

For the compound `C=CCCCCOc1cc(O)c(C(C)=O)cc1CC=C`, the inhibition was 73% in assay [1] and 27% in assay [2].

Regarding `CCc1cc(C(C)=O)c(O)cc1OCc1ccc(C(=O)O)cc1`, the inhibition in assay [1] came out at 22%; in assay [2] it was 0%.

As for `CCCCc1cc(C(C)=O)c(O)cc1OCCCCC#N`, the inhibition in assay [1] is 41%; in assay [2], 13%.

Take `C#CCCCCOc1cc(O)c(C(C)=O)cc1CC=C`: the values for the inhibition in assay [1] and in assay [2] were 74% and 29%, respectively.

Turning to `C=CCc1cc(C(C)=O)c(O)cc1OCCCCCCCCCCC#N`, the inhibition came to 50% in assay [1] and 14% in assay [2].

On to `C=CCc1ccc(O)cc1OCCCCC#N`, for which the inhibition in assay [1] was determined as 29%; in assay [2] it was 9%.

For `CCc1cc(C(C)=O)c(O)cc1OCCCCCCS(C)(=O)=O`, the inhibition in assay [1] came to 99%; in assay [2], 62%.

With `CC(=O)c1cc(CC2CO2)c(OCCCCC#N)cc1O` (stereo unspecified), the inhibition in assay [1] was 62%; in assay [2], 24%.

`C=CCc1cc(C(=O)CC)c(O)cc1OCCCCC#N`: the inhibition was determined as 77% in assay [1] and 36% in assay [2].

Turning to `CCCc1cc(C(C)=O)c(O)cc1OCCCCN`, the results for the inhibition in assay [1] and in assay [2] were 6% and 0%, respectively.

`CCCc1cc(C(C)=O)c(O)cc1OCCCCC(=O)O`: the values for the inhibition in assay [1] and in assay [2] were 11% and 0%, respectively.

For the compound `C=CCc1cc(C(C)=O)c(O)cc1OCc1ccccc1C#N`, the inhibition in assay [1] worked out at 47%; in assay [2], 6%.

In the case of `C=CCc1cc(C(C)=O)c(O)cc1OCC#N`, the inhibition was 20% in assay [1] and 2% in assay [2].

Regarding `CCc1cc(C(C)=O)c(O)cc1OCCCCCCC#N`, the inhibition in assay [1] turned out to be 103%; in assay [2], 73%.

As for `CCc1cc(C(C)=O)c(O)c(C)c1OCCCCCC(C)(C)c1nnn[nH]1`, the inhibition in assay [1] worked out at 42%; in assay [2], 9%.

For `CCc1cc(C(C)=O)c(O)cc1OCCCCCCC(=O)N(C)C`, the results for the inhibition in assay [1] and in assay [2] were 100% and 61%, respectively.

For `CCc1cc(C(C)=O)c(O)cc1OCCCCC#N`, the inhibition in assay [1] was 92%; in assay [2], 57%.

Take `CC(=O)c1cc(CC(C)O)c(OCCCCC#N)cc1O` (stereo unspecified): the inhibition in assay [1] worked out at 10%; in assay [2], 6%.

`CCCCCc1cc(C(C)=O)c(O)cc1OCCCCC#N`: the inhibition in assay [1] worked out at 31%; in assay [2] it was 14%.

Consider `C=CCc1cc(C(C)=O)c(O)cc1OCCCCCCCC#N`, for which the inhibition in assay [1] is 88%; in assay [2], 52%.

For `CCc1cc(C(C)=O)c(O)cc1OCCCCc1nnn[nH]1`, the inhibition in assay [1] came out at 49%; in assay [2], 19%.

In the case of `C=CCc1cc(C(C)=O)c(O)cc1OCCCC`, the inhibition in assay [1] is 32%; in assay [2], 8%.

Regarding `C=CCc1cc(C(C)=O)c(O)cc1OCCCCCC(C)=O`, the inhibition in assay [1] was determined as 98%; in assay [2], 58%.

With `CC(=O)c1cc(CO)c(OCCCCCCC#N)cc1O`, the inhibition in assay [1] came to 40%; in assay [2] it was 8%.

Consider `C=CCc1cc(C(C)=O)c(O)cc1OCCCCCC#N`, for which the figures for the inhibition in assay [1] and in assay [2] were 81% and 41%, respectively.

For `C=CCc1cc(C(C)=O)c(O)cc1OCCCCCC(=O)NO`, the inhibition in assay [1] is 85%; in assay [2], 28%.

As for `CCCc1cc(C(C)=O)c(O)cc1OCCCCNC(C)=O`, the figures for the inhibition in assay [1] and in assay [2] were 71% and 23%, respectively.

With `CCCCCCc1cc(C(C)=O)c(O)cc1OCCCCC#N`, the inhibition came out at 51% in assay [1] and 13% in assay [2].

Consider `COCc1cc(C(C)=O)c(O)cc1OCCCCCCC#N`, for which the figures for the inhibition in assay [1] and in assay [2] were 47% and 7%, respectively.

Turning to `C=CCc1cc(C(C)=O)c(O)cc1OCCCCCCCCC#N`, the figures for the inhibition in assay [1] and in assay [2] were 86% and 50%, respectively.

As to `CCc1cc(C(C)=O)c(O)cc1OCCCCCCC(C)(C)c1nnn[nH]1`, the inhibition stood at 13% in assay [3] and 67% in assay [2].

For the compound `CCc1cc(C(C)=O)c(O)cc1OCCCCN1CCOCC1`, the inhibition is 32% in assay [1] and 9% in assay [2].

For the compound `C=CCc1cc(C(=O)c2ccccc2)c(O)cc1OCCCCC#N`, the figures for the inhibition in assay [1] and in assay [2] were 33% and 5%, respectively.

For `C=CCc1cc(C(C)=O)c(O)cc1OCCCCCC(C)(C)O`, the inhibition in assay [1] was 98%; in assay [2], 60%.

As for `CCc1cc(C(C)=O)c(O)cc1OCCCCCCc1nnn[nH]1`, the figures for the inhibition in assay [1] and in assay [2] were 91% and 60%, respectively.

In the case of `CC(=O)c1cc(C(C)(C)C)c(OCCCCCC(C)(C)C#N)cc1O`, the inhibition was 1% in assay [1] and 2% in assay [2].

Take `C=CCc1cc(C(C)=O)c(O)cc1OCCCCCC(N)=O`: the inhibition is 88% in assay [1] and 37% in assay [2].

As for `C=CCc1cc(C(C)=O)c(O)cc1OCCCCCC(=O)OC`, the inhibition came to 106% in assay [1] and 65% in assay [2].

For `CCc1cc(C(C)=O)c(O)cc1OCCCCCCC(=O)O`, the inhibition in assay [1] was 87%; in assay [2], 38%.

`CCCc1cc(C(C)=O)c(O)cc1OCCCCC#N`: the inhibition in assay [1] was 84%; in assay [2], 37%.

Regarding `C=CCc1cc(C(C)=O)c(O)cc1OCCCCCCC`, the inhibition was found to be 31% in assay [1] and 8% in assay [2].

As to `CCCc1cc(C(C)=O)c(Cl)cc1OCCCCC#N`, the inhibition is 35% in assay [1] and 13% in assay [2].

As for `CCc1cc(C(C)=O)c(O)cc1OCCCCCCC(=O)Nc1nn[nH]n1`, the inhibition in assay [1] stood at 101%; in assay [2], 83%.

Consider `C=CCc1cc(C(C)=O)c(O)cc1OCCCC#N`, for which the inhibition in assay [1] was determined as 47%; in assay [2], 6%.

Turning to `CCCc1cc(C(C)=O)ccc1OCCCCC#N`, the inhibition in assay [1] was 44%; in assay [2] it was 19%.

With `C=CCc1cc(C(C)=O)c(O)cc1OCc1ccc(CC#N)cc1`, the inhibition in assay [1] was found to be 30%; in assay [2], 17%.

Consider `CC(=O)c1cc(C)c(OCCCCC#N)cc1O`, for which the inhibition was 79% in assay [1] and 35% in assay [2].

`CCCc1cc(C(C)=O)c(O)cc1OCCCCCC(=O)O`: the figures for the inhibition in assay [1] and in assay [2] were 73% and 24%, respectively.

For `CCc1cc(C(C)=O)c(O)cc1OCCCCCn1cncn1`, the inhibition was 82% in assay [1] and 30% in assay [2].

On to `C=CCc1cc(C(C)=O)c(O)cc1OCCCCC`, for which the results for the inhibition in assay [1] and in assay [2] were 60% and 23%, respectively.

In the case of `CCc1cc(C(C)=O)c(O)cc1OCCCCCC[S+](C)[O-]` (stereo unspecified), the inhibition in assay [1] amounted to 92%; in assay [2], 50%.

On to `CCc1cc(C(C)=O)c(O)cc1OCCCCN(C)C`, for which the inhibition in assay [1] worked out at 4%; in assay [2] it was 3%.

As to `CCc1cc(C(C)=O)c(O)cc1OCCCCCCSC`, the inhibition stood at 71% in assay [1] and 14% in assay [2].

Regarding `C=CCc1cc(C(C)=O)c(O)cc1OCCCCC#N`, the inhibition in assay [1] came to 92%; in assay [2] it was 57%.

`CC(=O)c1cc(C=O)c(OCCCCC#N)cc1O`: the inhibition in assay [1] came out at 6%; in assay [2] it was 3%.
